Sampled rows, rich in hits. Any-hit rate of the full collection: about 1.4%.
MOR-DOR inv ag – inverse agonists of MOR-DOR heterodimerization, primary screen, cell-based, luminescence; inhibition, % at 9.3 µM; cell-based MOR-DOR heterodimer luminescence, inverse agonism; actives 0.21% (n = 340,000); Mu-type opioid receptor (Homo sapiens) + Delta-type opioid receptor (Homo sapiens), …; in the data active = inhibition above about 22%, passing the limit was not always enough;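 note: 0% = cells with DMSO and 100% = wells without cells with DMSO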
HTR5A inv ctr – HTR5A inverse agonists in luminescence cell assay, primary screen, counter-screen for OPRM1-OPRD1 heterodimer inverse agonist project, full-deck HTS | 5-hydroxytryptamine receptor 5A (Homo sapiens), P47898 | actives 0.083% (n = 340,000) | inhibition, % at 9.3 µM | HTR5A cell line, inverse agonism; in the data active = inhibition mostly above about 23%, no sharp cut-off; inactive = mostly below about 18%;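 note: 0% = cells with DMSO and 100% = no-cell wells with DMSO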
Arr AP2 block – inhibitors of beta-arrestin/AP2 binding, primary screen, biochemical, GPCR trafficking, flow cytometry. beta-arrestin 1 C-terminal peptide binding to AP2 beta2-adaptin appendage (human). inhibition, % at 10 µM. AID 504490, 2011. FITC-arrestin peptide / GST-AP2 beads; AP2 beta2 appendage carries R879A mutation. actives 0.31% (n = 340,000);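 active = inhibition above a set limit, near 3 SD of compounds lacking own fluorescence, cut at about 54% in these data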;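 note: plate controls were DMSO wells for no effect and 5 µM unlabelled arrestin peptide for full effect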
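System: GST-AP2 R879A glutathione beads. Medium: PBS with 0.05% Tween 20 and 0.1% BSA. Also added: FITC-arrestin peptide, 50 nM. Incubation: 12 min plus 1 h, RT. Measured by: high-throughput flow cytometry of beads, ex 488, em 535 nm. Evaluation: percent drop in bead-associated FITC signal.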
HTR5A ag – HTR5A agonists in luminescence cell assay, primary screen, counter-screen for OPRM1-OPRD1 heterodimer agonist project, full-deck HTS. cell-based. activation, % at 9.3 µM. actives 0.61% (n = 340,000); in the data active = activation mostly above about 9.5%, no sharp cut-off; inactive = mostly below about 7.6%;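 note: 0% = cells with vehicle only and 100% = reference agonist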
DAGLB inhibitor – DAGLB lipase inhibitors, primary screen, biochemical, fluorescence, HTS. Diacylglycerol lipase-beta (Homo sapiens), Q8NCG7. HEK293T DAGLB membrane lysate, EnzChek fluorogenic substrate. inhibition, % at 5.17 µM. actives 0.059% (n = 340,000). AID 504411, 2011; in the data active = inhibition above about 34%;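 note: 0% = enzyme with vehicle and 100% = wells lacking enzyme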
Target sequence (Q8NCG7 whole entry, looked up): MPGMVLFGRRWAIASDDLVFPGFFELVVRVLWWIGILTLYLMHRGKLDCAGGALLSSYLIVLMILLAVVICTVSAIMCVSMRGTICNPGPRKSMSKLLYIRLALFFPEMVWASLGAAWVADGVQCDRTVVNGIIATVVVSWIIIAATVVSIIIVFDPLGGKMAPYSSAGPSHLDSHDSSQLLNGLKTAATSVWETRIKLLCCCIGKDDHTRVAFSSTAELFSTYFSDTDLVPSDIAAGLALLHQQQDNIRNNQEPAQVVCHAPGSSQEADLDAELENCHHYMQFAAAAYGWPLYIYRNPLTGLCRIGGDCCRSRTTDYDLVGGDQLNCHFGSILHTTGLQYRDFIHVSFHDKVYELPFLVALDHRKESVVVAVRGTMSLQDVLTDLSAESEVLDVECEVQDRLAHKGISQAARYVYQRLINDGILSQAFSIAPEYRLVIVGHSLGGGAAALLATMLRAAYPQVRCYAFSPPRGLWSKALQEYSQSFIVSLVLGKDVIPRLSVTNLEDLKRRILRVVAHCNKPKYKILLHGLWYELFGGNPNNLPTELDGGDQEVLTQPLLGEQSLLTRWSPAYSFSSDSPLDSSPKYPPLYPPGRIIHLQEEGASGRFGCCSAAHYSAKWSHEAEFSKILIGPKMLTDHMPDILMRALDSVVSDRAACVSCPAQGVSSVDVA
MOR-DOR ag – agonists of OPRM1-OPRD1 heterodimerization, primary screen, cell-based, luminescence. Mu-type opioid receptor (Homo sapiens) + Delta-type opioid receptor (Homo sapiens), …. activation, % at 9.3 µM. cells. actives 0.3% (n = 340,000); in the data active = activation above about 18%;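 note: 0% = vehicle-treated cells and 100% = reference agonist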
* marks the source's active call; other numbers are inactive results; i = inactive; / = no result shown.

SMILES	MOR-DOR inv ag	HTR5A inv ctr	Arr AP2 block	HTR5A ag	DAGLB inhibitor	MOR-DOR ag
CCOC(=O)c1c(C)[nH]c(C)c1C(=O)COC(=O)c1c(OC)cccc1OC	8	1	-20	0	-5	-2
O=C(c1cccc(C(F)(F)F)c1)C1CCCN(Cc2cccc(OCCO)c2)C1 (stereo unspecified)	-10	-33	11	13*	0	2
CCOc1ccccc1N1CC(C(=O)Nc2cc(S(=O)(=O)N3CCOCC3)ccc2OC(C)C)CC1=O (stereo unspecified)	12	14	-13	1	-2	-3
O=C(NCc1ccccc1Cl)c1ccc[nH]1	7	1	0	13*	3	-1
Oc1ccc(C=NNC(=S)Nc2cccnc2)nc1	11	6	9	-2	-4	-2
CCCC1CCC(=NNS(=O)(=O)c2ccc(C)c([N+](=O)[O-])c2)CC1 (stereo unspecified)	-7	-45	-6	13*	-5	1
O=c1[nH]cnc2c1c(-c1ccccc1)cn2-c1cccc(Cl)c1	-28	-21	-7	10*	6	5
Cc1ccc2nc(C)cc(C(=O)OCC(=O)c3ccc(Cl)c([N+](=O)[O-])c3)c2c1	79*	41*	-9	-9	-3	-19
COc1cccc(CN(C)CCCn2cnc(C(=O)Nc3ccc(C)c(C)c3)n2)c1	-5	-15	-7	4	-3	1
Cc1ccc(S(=O)(=O)N2C[C@H]3n4c(=O)ccc(=O)n4C[C@H](OC(=O)NCC4CCCCC4)[C@@]3(O)C2)cc1	/	/	/	/	8	/
O=C(Nc1ccccc1F)c1ccc(Br)o1	16	13	-15	13*	-1	-3
Cc1cc(C)n2nc(SCC(=O)NC3(C#N)CCCCC3)nc2n1	/	/	/	/	3	/
Fc1ccccc1NC(=S)N1CCN(Cc2ccc3c(c2)OCO3)CC1	8	-5	36	12*	-3	-2
COc1ccc(C2C(C#N)=C(N)Oc3c2c(C)nn3-c2ccccc2)cc1Cn1nc(C)c([N+](=O)[O-])c1C (stereo unspecified)	-2	-40	1	14*	7	0
COc1ccc(CC(=O)Nc2cc(S(=O)(=O)N3CCCCC3)ccc2OC(C)C)cc1OC	/	/	/	/	-2	/
CCCN1CCN(C(=O)c2ccc(S(=O)(=O)N(C)c3ccccc3OC)cc2)CC1	/	/	/	/	-6	/
Cn1c(C(=O)NCc2cccs2)cc2c(=O)n(C)c3ccccc3c21	7	5	2	-2	-3	-1
Cc1ccc(S(=O)(=O)N2C[C@H]3n4c(=O)ccc(=O)n4C[C@H](OC(=O)NCc4ccco4)[C@@]3(O)C2)cc1	/	/	/	/	0	/
CC[C@@H](C(=O)[C@@H](C)[C@@H](O)[C@H](C)CCc1ccc(C)c(O)c1C(=O)O)[C@H]1O[C@](CC)([C@H]2CC[C@](O)(CC)[C@H](C)O2)C[C@@H]1C	i	-143	9	40*	34	102*
COc1ccc(CN(Cc2cc3cccc(C)c3[nH]c2=O)C(=O)N(C)C)cc1	10	9	3	-3	1	-2
CCS(=O)(=O)C1=NN2C(=N)/C(=C\c3ccc(SCc4ccco4)o3)C(=O)N=C2S1	-67	1	-8	13*	12	9
CCOC(=O)c1sc(N(Cc2ccccc2)C(=O)COC(=O)c2ccc(O)cc2)nc1C	-74	-40	19	11*	-8	14
O=C(COC(=O)c1cnccn1)c1ccc2ccccc2c1	23	8	13	-3	3	-4
Cc1ccc(S(=O)(=O)N/N=C/c2ccccc2F)cc1[N+](=O)[O-]	10	-46	36	12*	-2	-2
COc1cc2[nH]c3c(=O)n4c(nc3c2cc1OC)SCCC4	1	-25	-12	9.9*	-4	0
SMILES	MOR-DOR inv ag	HTR5A inv ctr	Arr AP2 block	HTR5A ag	DAGLB inhibitor	MOR-DOR ag
Cn1cnc(C(=O)NC2CCN(C(=O)OC(C)(C)C)CC2)c1C(=O)NC1CCN(C(=O)OC(C)(C)C)CC1	13	13	3	0	-1	-2
COc1ccc(C2C(C#N)=C(N)OC3=C2C(=O)CC(C)(C)C3)cc1Cn1nc(C)c([N+](=O)[O-])c1C (stereo unspecified)	5	17	21	-2	0	-1
O=C(NNC(=S)Nc1ccccc1)Nc1ccccc1	35*	23*	34	-8	-1	-6
O=c1c(Cc2ccc(F)cc2)c(O)ccn1Cc1ccc(F)cc1	9	23	43	0	-2	-2
Cc1cc(NC(=O)CN2CCN(S(=O)(=O)c3ccc4ccccc4c3)CC2)no1	-28	-36	5	10*	2	5
Cc1ccccc1NC(=O)COC(=O)/C=C/c1cccc(C(F)(F)F)c1	7	8	3	3	-4	-1
O=C(CC1(O)C(=O)N(Cc2ccccc2)c2ccccc21)c1ccc2c(c1)OCO2 (stereo unspecified)	9	13	12	1	3	-2
c1cncc(C2SCCCS2)c1	/	/	/	/	0	/
CCCCC(=O)Nc1sc2c(c1C(=O)OCC)CCC(C=O)=C2Cl	-5	4	18	12*	7	1
Cn1c(=O)c([N+](=O)[O-])c(Cl)c2ccccc21	37*	13	-4	-5	1	-8
CCOC(=O)C1=C(COC(=O)CNC(=O)c2ccccc2F)NC(=O)NC1C (stereo unspecified)	1	-21	27	8	-4	0
CCCC1NC(=O)c2cc3ccccc3cc2-n2c1nc1ccc(F)cc1c2=O (stereo unspecified)	/	/	/	/	-1	/
COc1ccc(-c2ccc(SCC(=O)N3CCCC3)nn2)cc1OC	0	-20	1	11*	-3	0
CC(C)C(NC(=O)c1ccc(C(C)(C)C)cc1)C(=O)NCCc1ccccn1 (stereo unspecified)	-4	-4	-1	1	-12	1
O=C(NCc1cccc(C(F)(F)F)c1)C1CCCN(c2ncccn2)C1 (stereo unspecified)	7	-9	-4	-3	-3	-1
Cc1nc2cc(C(F)(F)F)ccc2n1C1CCN(CC(=O)N2CCOCC2)CC1	9	0	15	9.0*	-4	-2
Cc1cc(Cl)ccc1NC(=S)N1CCN(Cc2ccc3c(c2)OCO3)CC1	-29	39	-5	-2	-1	5
Cc1noc(C)c1C(=O)N(C)C[C@@H]1OCc2ccccc2-c2c(n(C)c3ccccc23)C(=O)N([C@H](C)CO)C[C@H]1C	/	/	/	/	-2	/
COc1ccc(CCNC(=O)c2ccc(F)c(S(=O)(=O)N3CCCCC3)c2)cc1	/	/	/	/	-2	/
